ARFGAP1 inh: inhibitors of rat ARFGAP1 | Q62848 | Arfgap1-stimulated ARF1 GTP hydrolysis, GDP FP detection | inhibition, % at 16.5 µM | actives 0.26% (n = 360,000) | AID 651572;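 active = inhibition above a per-plate limit, mean inhibition of low control wells plus 3 SD, cut at about 25% in these data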
Target sequence (Q62848 1-136 limits assumed): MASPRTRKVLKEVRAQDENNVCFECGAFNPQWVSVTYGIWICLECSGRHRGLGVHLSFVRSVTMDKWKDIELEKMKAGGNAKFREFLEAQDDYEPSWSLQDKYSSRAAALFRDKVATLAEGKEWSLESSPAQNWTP
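material = rat Arfgap1 catalytic domain, aa 1-136 | also added = human ARF1(Δ1-17)-GTP substrate | compound dosing = one concentration, 16.5 µM, DMSO 1.26% | times = GTP hydrolysis reaction 2 h at 25 °C | measured by = FP, GDP Alexa 633 tracer displaced from anti-GDP antibody, 620/688 nm | evaluation = percent inhibition of Arfgap1-stimulated GTP hydrolysis | replication = single well per compound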
SMARCA2 act: increases SMARCA2 function in MMTV reporter cells; MG213 cells, MMTV-luciferase reporter, dexamethasone, overnight; activation, % at 9.1 µM; AID 652017; actives 1% (n = 370,000); in the data active = activation above about 7.8%
ASAP1 inh: blocks human ASAP1-stimulated Arf1 GTP hydrolysis; AID 624377; Q9ULH1; GDP FP detection; actives 0.19% (n = 360,000); inhibition, % at 16.5 µM; in the data active = inhibition above about 25%
Target sequence (Q9ULH1 325-724 limits assumed): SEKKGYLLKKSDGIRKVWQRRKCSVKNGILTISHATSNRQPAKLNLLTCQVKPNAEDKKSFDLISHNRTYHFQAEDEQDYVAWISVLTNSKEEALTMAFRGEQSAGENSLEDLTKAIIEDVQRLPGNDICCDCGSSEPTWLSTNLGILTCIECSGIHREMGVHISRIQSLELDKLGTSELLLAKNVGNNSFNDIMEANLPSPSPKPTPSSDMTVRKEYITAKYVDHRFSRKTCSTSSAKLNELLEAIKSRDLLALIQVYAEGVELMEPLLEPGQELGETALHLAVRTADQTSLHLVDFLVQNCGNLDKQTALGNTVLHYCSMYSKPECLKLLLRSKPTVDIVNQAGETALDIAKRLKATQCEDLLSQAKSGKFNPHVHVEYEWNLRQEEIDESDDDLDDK
esBAF inh: inhibitors of esBAF chromatin remodeling in mouse ES cells | Bmi1-luciferase knock-in reporter, 24 h; 100% = twice the neutral-well signal | reporter increase, % at 12.5 µM | actives 2% (n = 350,000) | AID 602393; in the data active = activation above about 40%;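 note: a rise in the Bmi1 reporter signal indicates esBAF inhibition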
Ring1 derepress: esBAF inhibition confirmed by Ring1 de-repression; shares compounds with esBAF inh; mouse ESC E14, Ring1 mRNA RT-qPCR fold change; fold change at 33 µM; 550 tested, under 10 active; AID 743176;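 active = Ring1 gene expression raised more than 2-fold over untreated cells in both replicates at either tested dose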;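 note: Ring1 transcript normalised to actin housekeeping signal by TaqMan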
esBAF Fgf4 qPCR: esBAF inhibition confirmed by Fgf4 repression | shares compounds with esBAF inh | mouse ESC E14, Fgf4 mRNA qPCR fold change; stronger effect = lower value | Fgf4 expression fold change at 33 µM | actives 4% (n = 550);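 active = Fgf4 expression under 0.8 fold of control in both repeat measurements at one or both tested doses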;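 note: Fgf4 transcript normalised to actin in duplex TaqMan qPCR; cells exposed to compound for 24 h before lysis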
esBAF Bmi1 qPCR: de-represses Bmi1 in mouse ESCs, confirming esBAF inhibition; AID 743180; shares compounds with esBAF inh; fold change at 33 µM; mouse ESE14 ES cells, Bmi1 mRNA qPCR fold; stronger effect = higher value; 550 tested, under 10 active;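 active = Bmi1 expression fold change above 6 at either tested concentration, seen in replicate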;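 note: higher fold means more Bmi1 de-repression and stronger esBAF inhibition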
A549 cytotox: kills or reduces viability of A549 cells; shares compounds with esBAF inh; A549 cytotoxicity, plate reader; cell viability change % (negative = cytotoxic), % at 25 µM, hits read low; 550 tested, under 10 active; AID 743188; call rule not given here
HepG2 tox SP: kills or reduces viability of HepG2 cells. activity change, negative = inhibition, % at 25 µM. actives 4% (n = 550). AID 743189. HepG2 cytotoxicity, plate reader; stronger effect = lower value. shares compounds with esBAF inh; in the data active = activity change below about -50%
HEK293 tox SP: HEK293 cell cytotoxicity at single point; shares compounds with esBAF inh; plate reader; activity change, negative = inhibition, % at 25 µM, hits read low; actives 3% (n = 550); AID 743190; in the data active = activity change below about -38%, passing the limit was not always enough
Of the large screens only hits and unclear results are named; the others gave an inactive call (follow-up assays come after a bar, where shown). Compounds with a hit are over-represented: about 2.6% of the library has one in this group of screens.

COc1cc(C)ccc1OCc1cc(C(=O)N2CCN(C3CCCCC3)CC2)no1	esBAF inh 61 | Ring1 derepress inactive | esBAF Fgf4 qPCR inactive | esBAF Bmi1 qPCR inactive | A549 cytotox inactive | HepG2 tox SP inactive | HEK293 tox SP inactive
CC1CC(C)CN(C(=O)COC(=O)c2cc3ccccc3oc2=O)C1 (stereo not drawn)	none
O=C(Nc1cccc(O)c1)C(=O)Nc1ccccn1	none
Oc1ccccc1C=NN1CCCCCC1	esBAF inh 77 | Ring1 derepress inactive | esBAF Fgf4 qPCR inactive | esBAF Bmi1 qPCR inactive | A549 cytotox inactive | HepG2 tox SP inactive | HEK293 tox SP inactive
CC(C)(C)Nc1nc(Cl)nc(Nc2ccccc2)n1	esBAF inh 59 | Ring1 derepress inactive | esBAF Fgf4 qPCR inconclusive | esBAF Bmi1 qPCR inactive | A549 cytotox inactive | HepG2 tox SP inactive | HEK293 tox SP inactive
CN(C)c1ccc(/C=N/OC(=O)Nc2ccccc2)cc1	none
CCn1c(COc2ccc(OC)cc2)nc2ccccc21	esBAF inh 61 | Ring1 derepress inactive | esBAF Fgf4 qPCR inactive | esBAF Bmi1 qPCR inactive | A549 cytotox inactive | HepG2 tox SP inactive | HEK293 tox SP inactive
O=C(NNC(=O)c1ccccc1Br)c1ccccc1Cl	none (no result: esBAF inh)
COc1cccc(-c2ccc3c(c2)[C@@H]2[C@@H](CCN2S(=O)(=O)c2ccccc2C)[C@H](CO)N3C)c1	none (no result: ARFGAP1 inh, SMARCA2 act, ASAP1 inh)
COc1ccc(NC(=O)Nc2ccc3c(c2)C(=O)N([C@H](C)CO)C[C@@H](C)[C@@H](CN(C)Cc2ccccc2)O3)cc1	none (no result: ARFGAP1 inh, SMARCA2 act, ASAP1 inh)
O=C(C[C@@H]1C=C[C@@H](NS(=O)(=O)c2ccc(F)cc2)[C@H](CO)O1)NC1CCC1	none (no result: ARFGAP1 inh, SMARCA2 act, ASAP1 inh)
Cc1cc(C)cc(N=C2NC(=O)/C(=C/c3cccs3)S2)c1	none (no result: esBAF inh)
N#Cc1c(-c2ccc(Br)cc2)cc(-c2cccnc2)nc1N	none (no result: esBAF inh)
OCCN(Cc1ccccc1)Cc1ncccc1O	none
C=CCNc1nc(NCc2ccc(NC(C)=O)cc2)c2sc(-c3ccccc3)cc2n1	esBAF inh 65.9 | A549 cytotox -69.2 | HepG2 tox SP -88.5 | HEK293 tox SP -121.4
C[C@@H]1CN([C@H](C)CO)C(=O)c2cc(C#Cc3ccccn3)cnc2O[C@H]1CN(C)CC1CCCC1	none (no result: ARFGAP1 inh, SMARCA2 act, ASAP1 inh)
O=C(Cn1cnc2c(nnn2-c2cccc(F)c2)c1=O)Nc1ccc2c(c1)OCCO2	none
Cn1c(C(=O)N/N=C/c2ccccc2)cc2ccccc21	esBAF inh 63.8 | Ring1 derepress inactive | esBAF Fgf4 qPCR inactive | esBAF Bmi1 qPCR inactive | A549 cytotox inactive | HepG2 tox SP inactive | HEK293 tox SP inactive
O=C(C[C@@H]1C[C@@H]2c3cc(NC(=O)Nc4ccccc4F)ccc3O[C@@H]2[C@H](CO)O1)NCC(F)(F)F	none (no result: ARFGAP1 inh, SMARCA2 act, ASAP1 inh)
Fc1ccc(Nc2nnc(-c3ccncc3)s2)cc1Cl	esBAF inh 67 | Ring1 derepress inactive | esBAF Fgf4 qPCR inactive | esBAF Bmi1 qPCR inactive | A549 cytotox inactive | HepG2 tox SP inactive | HEK293 tox SP inactive
O=C(Nc1ccc2c3c(cccc13)CC2)c1ccco1	none
C(=N\N1CCN(c2ccccc2)CC1)/c1ccccc1	esBAF inh 63 | Ring1 derepress inactive | esBAF Fgf4 qPCR inactive | esBAF Bmi1 qPCR inactive | A549 cytotox inactive | HepG2 tox SP inactive | HEK293 tox SP inactive

Screening data (PubChem)
